Assay results as given in ChEMBL document CHEMBL4020839, “Class I HDAC Inhibitors Display Different Antitumor Mechanism in Leukemia and Prostatic Cancer Cells Depending on Their p53 Status” (J Med Chem, 2018).
pIC50: −log10 of the molar value. Activity calls are given as the source filed them. The calls are words filed in the database; no cut-off is given here.

Experiments:
PC-3 [1] = assay: Induction of morphological changes in human PC3 cells at 2 to 10 uM after 48 hrs by phase contrast microscopic method; format: functional, cell-based
How it was run: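 PC-3 cells treated 48 h with vehicle (DMSO), 2 μM or 10 μM and examined by phase-contrast light microscopy for morphology. Representative of n = 2.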

MV4-11 [2] = assay: Induction of apoptosis in human MV4-11 cells assessed as increase in cleaved caspase-3 level at 1 to 2 uM after 24 hrs by Western blot method; format: functional, cell-based
How it was run: (§1)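 MV4-11 (1,500,000/well) or PC-3 (300,000/well) grown 12 h, then treated 24 h at 1 and 2 μM, with 5 μM SAHA as reference. RIPA lysis, sonication and centrifugation, BCA normalization. NuPAGE 4–12% Bis-Tris gel in MES, transfer, primary antibodies 1/1000 overnight at 4 °C. Actin as loading control.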

[3] = target: Matrix metalloproteinase 2/9 (Homo sapiens) (UniProt P08253+P14780); assay: Inhibition of human MMP2/C-terminal hemopexin domain truncated MMP9 up to 50 uM preincubated for 10 to 15 mins followed by substrate addition measured after 2 hrs by fluorescence assay; format: protein assay
How it was run: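 Gelatinase kit assay: compound (100 μM stock), MMP inhibitor (40 μM stock) or activation buffer combined with MMP-2/MMP-9 in activation buffer. After 10–15 min, substrate added and incubated at 37 °C for 2 h. Fluorescence read at 320/405 nm.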

Histone deacetylase 4 = Histone deacetylase 4 (Homo sapiens, UniProt P56524); assay: Inhibition of recombinant human N-terminal GST-tagged/C-terminal His-tagged HDAC4 (627 to 1084 residues) expressed in baculovirus expression system using Boc-Lys(trifluoroacetyl)-AMC as substrate preincubated for 1 hr followed by substrate addition measured after 2 hrs by fluorescence assay
How it was run: (§2)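 Recombinant HDAC incubated with serial compound dilutions at 30 °C for 1 h. Reaction run 2 h at 30 °C, stopped with developer containing trypsin and TSA. Fluorescence read after 30 min at 360/460 nm. Inhibition relative to control wells; IC50 from variable-slope fit.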

PC-3 [4] = assay: Antiproliferative activity against human PC3 cells assessed as cell viability at 10 uM after 48 hrs by CellTiter-Blue assay relative to control; format: functional; details: PC-3, 48 h, read-out: Activity
How it was run: (§3)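 MV4-11 and PC-3 cells treated with 10 or 2 μM (or 0 μM) and sampled at 24 and 48 h. Viable cells measured by CellTiter-Blue resorufin fluorescence, read as in the EC50 assay, which is proportional to viable cell number. Representative of n = 2 experiments.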

Histone deacetylase 5 = Histone deacetylase 5 (Homo sapiens, UniProt Q9UQL6); assay: Inhibition of recombinant human HDAC5 expressed in baculovirus expression system using Boc-Lys(trifluoroacetyl)-AMC as substrate preincubated for 1 hr followed by substrate addition measured after 2 hrs by fluorescence assay; how it was run: as §2
PC-3 [5] = assay: Induction of apoptosis in human PC3 cells assessed as increase in cleaved PARP level at 1 to 2 uM after 24 hrs by Western blot method; format: functional, cell-based; how it was run: as §1
MV4-11 [6] = assay: Antiproliferative activity against human MV4-11 cells assessed as cell death at 10 uM after 48 hrs by CellTiter-Blue assay; format: functional, cell-based; how it was run: as §3
Histone deacetylase 9 = Histone deacetylase 9 (Homo sapiens, UniProt Q9UKV0); assay: Inhibition of recombinant human C-terminal His-tagged HDAC9 (604 to 1066 residues) expressed in baculovirus expression system using Boc-Lys(trifluoroacetyl)-AMC as substrate preincubated for 1 hr followed by substrate addition measured after 2 hrs by fluorescence assay; how it was run: as §2
MV4-11 [7] = assay: Induction of p53 degradation in human MV4-11 cells up to 2 uM up to 6 hrs by Western blot analysis; format: functional, cell-based
Histone deacetylase 7 = target: T1, Histone deacetylase 7 (Homo sapiens, UniProt Q8WUI4); assay: Inhibition of recombinant human N-terminal GST-tagged HDAC7 (518-end residues) expressed in baculovirus expression system using Boc-Lys(trifluoroacetyl)-AMC as substrate preincubated for 1 hr followed by substrate addition measured after 2 hrs by fluorescence assay; how it was run: as §2
T1 sequence (Q8WUI4 whole entry): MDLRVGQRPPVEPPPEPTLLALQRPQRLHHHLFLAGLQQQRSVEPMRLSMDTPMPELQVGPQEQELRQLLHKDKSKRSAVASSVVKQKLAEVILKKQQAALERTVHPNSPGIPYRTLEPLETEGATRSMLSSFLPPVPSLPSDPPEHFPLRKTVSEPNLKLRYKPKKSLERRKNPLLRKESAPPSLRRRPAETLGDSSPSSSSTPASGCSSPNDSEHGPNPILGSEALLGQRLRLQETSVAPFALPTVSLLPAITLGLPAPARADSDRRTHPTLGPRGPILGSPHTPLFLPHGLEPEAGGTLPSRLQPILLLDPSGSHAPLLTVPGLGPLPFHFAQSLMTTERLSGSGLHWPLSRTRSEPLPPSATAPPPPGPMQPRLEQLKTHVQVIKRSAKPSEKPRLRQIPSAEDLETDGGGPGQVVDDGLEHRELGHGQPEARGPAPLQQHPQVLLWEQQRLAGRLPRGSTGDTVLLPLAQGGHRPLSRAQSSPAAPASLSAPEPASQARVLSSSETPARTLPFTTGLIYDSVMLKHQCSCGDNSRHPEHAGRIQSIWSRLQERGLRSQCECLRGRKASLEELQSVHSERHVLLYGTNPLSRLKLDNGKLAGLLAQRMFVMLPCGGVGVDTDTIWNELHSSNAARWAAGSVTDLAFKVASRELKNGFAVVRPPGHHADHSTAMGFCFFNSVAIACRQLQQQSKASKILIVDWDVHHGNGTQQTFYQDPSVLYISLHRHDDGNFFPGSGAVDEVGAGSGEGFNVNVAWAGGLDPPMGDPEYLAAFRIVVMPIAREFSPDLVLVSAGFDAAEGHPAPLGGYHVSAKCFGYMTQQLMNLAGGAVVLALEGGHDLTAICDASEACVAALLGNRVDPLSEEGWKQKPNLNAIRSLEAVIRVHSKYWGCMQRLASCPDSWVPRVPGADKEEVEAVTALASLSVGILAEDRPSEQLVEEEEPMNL

Chain of Histone deacetylase 4 (P56524 whole entry, the tested form may be a part): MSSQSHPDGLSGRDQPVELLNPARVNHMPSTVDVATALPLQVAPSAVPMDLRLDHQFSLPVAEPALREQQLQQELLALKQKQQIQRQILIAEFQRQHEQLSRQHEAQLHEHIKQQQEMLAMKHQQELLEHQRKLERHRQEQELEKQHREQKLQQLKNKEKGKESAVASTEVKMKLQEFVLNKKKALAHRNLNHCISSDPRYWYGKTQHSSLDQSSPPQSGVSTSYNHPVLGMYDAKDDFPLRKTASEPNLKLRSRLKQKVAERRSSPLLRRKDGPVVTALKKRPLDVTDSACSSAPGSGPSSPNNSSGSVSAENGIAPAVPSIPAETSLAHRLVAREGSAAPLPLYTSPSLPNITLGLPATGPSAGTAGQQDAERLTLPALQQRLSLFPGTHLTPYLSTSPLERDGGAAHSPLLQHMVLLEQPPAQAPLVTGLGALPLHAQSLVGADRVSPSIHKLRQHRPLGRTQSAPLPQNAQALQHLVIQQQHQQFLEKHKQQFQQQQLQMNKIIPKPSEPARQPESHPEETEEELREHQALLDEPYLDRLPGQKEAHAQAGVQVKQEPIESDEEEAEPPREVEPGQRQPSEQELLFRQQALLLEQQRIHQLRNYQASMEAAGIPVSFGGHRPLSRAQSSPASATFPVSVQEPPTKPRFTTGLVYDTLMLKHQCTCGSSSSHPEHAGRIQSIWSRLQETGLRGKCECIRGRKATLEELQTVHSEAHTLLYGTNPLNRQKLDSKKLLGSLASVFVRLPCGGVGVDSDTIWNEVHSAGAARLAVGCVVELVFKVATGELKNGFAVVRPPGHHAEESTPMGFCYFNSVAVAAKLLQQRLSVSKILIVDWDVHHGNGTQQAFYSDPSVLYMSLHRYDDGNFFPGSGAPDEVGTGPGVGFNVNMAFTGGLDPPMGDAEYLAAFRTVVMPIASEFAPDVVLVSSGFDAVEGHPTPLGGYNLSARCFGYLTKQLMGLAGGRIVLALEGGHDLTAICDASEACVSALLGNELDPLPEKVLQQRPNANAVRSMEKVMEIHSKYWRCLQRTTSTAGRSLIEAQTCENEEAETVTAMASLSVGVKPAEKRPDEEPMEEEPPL
Chain of Matrix metalloproteinase 2/9 (Homo sapiens) (P08253 whole entry, looked up, the tested form may be a part): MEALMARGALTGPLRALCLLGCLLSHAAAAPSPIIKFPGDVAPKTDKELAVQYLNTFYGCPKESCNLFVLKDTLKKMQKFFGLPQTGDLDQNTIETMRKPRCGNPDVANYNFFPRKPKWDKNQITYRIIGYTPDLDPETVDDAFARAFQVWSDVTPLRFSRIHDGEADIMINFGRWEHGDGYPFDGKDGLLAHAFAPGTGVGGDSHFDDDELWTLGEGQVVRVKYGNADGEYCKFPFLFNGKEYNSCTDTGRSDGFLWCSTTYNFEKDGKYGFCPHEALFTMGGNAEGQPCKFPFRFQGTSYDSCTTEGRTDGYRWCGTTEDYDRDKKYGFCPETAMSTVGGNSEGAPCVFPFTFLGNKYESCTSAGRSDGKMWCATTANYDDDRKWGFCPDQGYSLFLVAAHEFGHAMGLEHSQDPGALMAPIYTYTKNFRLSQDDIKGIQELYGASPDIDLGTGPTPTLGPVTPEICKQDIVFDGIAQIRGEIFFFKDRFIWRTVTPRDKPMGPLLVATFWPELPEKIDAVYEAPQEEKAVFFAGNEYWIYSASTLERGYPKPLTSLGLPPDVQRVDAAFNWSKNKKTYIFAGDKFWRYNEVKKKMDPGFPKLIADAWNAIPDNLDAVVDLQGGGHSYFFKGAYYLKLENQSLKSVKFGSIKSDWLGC
Chain of Matrix metalloproteinase 2/9 (Homo sapiens) (P14780 whole entry, looked up, the tested form may be a part): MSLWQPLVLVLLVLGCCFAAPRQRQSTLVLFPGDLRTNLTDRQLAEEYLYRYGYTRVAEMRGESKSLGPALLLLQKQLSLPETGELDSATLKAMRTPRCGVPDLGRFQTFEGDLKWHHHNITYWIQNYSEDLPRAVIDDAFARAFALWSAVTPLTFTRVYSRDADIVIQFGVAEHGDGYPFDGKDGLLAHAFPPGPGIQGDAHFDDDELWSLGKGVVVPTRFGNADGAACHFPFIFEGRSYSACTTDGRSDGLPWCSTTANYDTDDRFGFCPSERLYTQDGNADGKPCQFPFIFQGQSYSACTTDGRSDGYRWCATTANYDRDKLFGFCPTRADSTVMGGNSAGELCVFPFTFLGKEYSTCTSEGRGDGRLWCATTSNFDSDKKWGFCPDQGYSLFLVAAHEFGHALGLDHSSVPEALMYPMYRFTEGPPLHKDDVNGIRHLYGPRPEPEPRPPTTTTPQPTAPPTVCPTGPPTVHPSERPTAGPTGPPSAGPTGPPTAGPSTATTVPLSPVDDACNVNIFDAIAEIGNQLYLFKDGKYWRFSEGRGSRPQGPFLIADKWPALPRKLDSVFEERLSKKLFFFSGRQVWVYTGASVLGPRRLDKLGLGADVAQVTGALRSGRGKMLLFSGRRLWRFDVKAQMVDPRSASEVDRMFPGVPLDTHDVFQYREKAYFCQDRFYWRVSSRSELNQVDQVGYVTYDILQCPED
Chain of Histone deacetylase 5 (Q9UQL6 whole entry): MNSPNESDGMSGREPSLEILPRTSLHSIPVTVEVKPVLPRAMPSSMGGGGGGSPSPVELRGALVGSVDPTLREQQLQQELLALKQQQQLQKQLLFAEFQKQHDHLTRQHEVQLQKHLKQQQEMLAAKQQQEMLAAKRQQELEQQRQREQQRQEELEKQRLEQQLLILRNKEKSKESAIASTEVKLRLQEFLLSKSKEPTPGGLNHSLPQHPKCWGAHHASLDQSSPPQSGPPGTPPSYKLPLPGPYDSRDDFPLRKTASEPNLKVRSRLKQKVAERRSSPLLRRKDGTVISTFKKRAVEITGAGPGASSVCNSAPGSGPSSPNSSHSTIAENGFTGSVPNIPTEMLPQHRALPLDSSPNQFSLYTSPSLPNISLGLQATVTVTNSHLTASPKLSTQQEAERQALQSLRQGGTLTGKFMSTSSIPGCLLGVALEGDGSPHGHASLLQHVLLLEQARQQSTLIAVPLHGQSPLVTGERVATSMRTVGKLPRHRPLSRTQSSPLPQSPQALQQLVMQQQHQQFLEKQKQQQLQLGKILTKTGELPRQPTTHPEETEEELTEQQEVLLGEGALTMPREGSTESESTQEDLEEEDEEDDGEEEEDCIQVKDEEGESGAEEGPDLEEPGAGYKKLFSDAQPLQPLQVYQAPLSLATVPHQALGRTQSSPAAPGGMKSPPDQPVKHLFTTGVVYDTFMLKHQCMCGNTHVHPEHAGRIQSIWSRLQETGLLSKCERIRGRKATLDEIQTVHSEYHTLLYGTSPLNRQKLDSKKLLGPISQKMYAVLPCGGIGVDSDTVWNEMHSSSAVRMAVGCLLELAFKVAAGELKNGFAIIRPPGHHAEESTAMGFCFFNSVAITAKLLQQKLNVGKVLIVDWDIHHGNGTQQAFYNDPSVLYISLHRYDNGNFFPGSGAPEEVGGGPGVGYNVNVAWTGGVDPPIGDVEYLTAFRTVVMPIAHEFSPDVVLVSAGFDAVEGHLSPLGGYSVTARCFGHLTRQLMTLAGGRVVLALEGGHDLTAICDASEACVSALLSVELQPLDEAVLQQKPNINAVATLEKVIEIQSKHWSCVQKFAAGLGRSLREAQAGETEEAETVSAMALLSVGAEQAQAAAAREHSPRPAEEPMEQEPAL
Chain of Histone deacetylase 9 (Q9UKV0 whole entry, the tested form may be a part): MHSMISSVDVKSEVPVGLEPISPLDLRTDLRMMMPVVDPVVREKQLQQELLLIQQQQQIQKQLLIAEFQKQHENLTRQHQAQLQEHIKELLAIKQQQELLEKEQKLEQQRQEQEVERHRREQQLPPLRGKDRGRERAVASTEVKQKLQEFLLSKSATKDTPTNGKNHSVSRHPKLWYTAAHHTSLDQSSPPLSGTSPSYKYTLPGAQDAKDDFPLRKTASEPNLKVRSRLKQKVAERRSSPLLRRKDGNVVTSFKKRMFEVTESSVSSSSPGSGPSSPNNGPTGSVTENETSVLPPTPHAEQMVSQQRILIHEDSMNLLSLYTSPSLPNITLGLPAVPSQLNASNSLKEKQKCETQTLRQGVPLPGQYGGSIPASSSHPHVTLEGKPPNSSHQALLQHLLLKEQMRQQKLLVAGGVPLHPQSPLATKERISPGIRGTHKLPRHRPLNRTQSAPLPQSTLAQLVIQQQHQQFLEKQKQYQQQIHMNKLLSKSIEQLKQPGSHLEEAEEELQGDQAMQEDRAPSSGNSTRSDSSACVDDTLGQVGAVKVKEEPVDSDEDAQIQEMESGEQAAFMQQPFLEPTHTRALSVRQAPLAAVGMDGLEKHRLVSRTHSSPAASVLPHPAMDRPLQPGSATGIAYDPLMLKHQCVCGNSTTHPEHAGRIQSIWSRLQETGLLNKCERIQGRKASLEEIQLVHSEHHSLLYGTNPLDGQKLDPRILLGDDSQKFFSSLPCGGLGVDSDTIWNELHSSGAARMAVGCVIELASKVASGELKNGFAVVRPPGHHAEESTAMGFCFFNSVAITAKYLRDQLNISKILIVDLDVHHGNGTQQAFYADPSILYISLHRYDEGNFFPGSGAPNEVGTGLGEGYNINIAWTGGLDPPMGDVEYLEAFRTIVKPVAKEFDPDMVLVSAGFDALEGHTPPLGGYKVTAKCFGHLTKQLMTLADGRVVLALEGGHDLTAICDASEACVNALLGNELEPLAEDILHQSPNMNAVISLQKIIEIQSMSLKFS

inhibition [3]: inactive
pIC50 (Histone deacetylase 4): < 4.30
pIC50 (Histone deacetylase 5): < 4.30
pIC50 (Histone deacetylase 9): < 4.30
pIC50 (Histone deacetylase 7): < 4.30
Structure (SMILES): CCCNNC(=O)c1ccc(NC(=O)[C@H](Cc2c[nH]c3ccccc23)NC(=O)c2ccc(OC)cc2)cc1
Activity (PC-3 [1]): inactive
Activity (MV4-11 [2]): Active
viability at 10 µM (PC-3 [4]): 20%
Activity (PC-3 [5]): inactive
Activity (MV4-11 [6]): Active
Activity (MV4-11 [7]): Active
